# Laboratory results reported in publication PMC6754270 (Cell chemical biology, 2019).
# Values joined by “and” are separate entries in the source; they are usually repeats but may differ in a detail not shown here. Equal values may be shown once. Read-outs that look alike come from different tables or passages of the source.
# Tests used:
# [1] = target: T1, spastin-WT (Drosophila melanogaster spastin, aa 209–758) (Drosophila melanogaster, UniProt Q8I0P1); assay: Steady-state ATPase activity, NADH-coupled assay, spastin-WT; type: biochemical
# T1 sequence (Q8I0P1 209-758): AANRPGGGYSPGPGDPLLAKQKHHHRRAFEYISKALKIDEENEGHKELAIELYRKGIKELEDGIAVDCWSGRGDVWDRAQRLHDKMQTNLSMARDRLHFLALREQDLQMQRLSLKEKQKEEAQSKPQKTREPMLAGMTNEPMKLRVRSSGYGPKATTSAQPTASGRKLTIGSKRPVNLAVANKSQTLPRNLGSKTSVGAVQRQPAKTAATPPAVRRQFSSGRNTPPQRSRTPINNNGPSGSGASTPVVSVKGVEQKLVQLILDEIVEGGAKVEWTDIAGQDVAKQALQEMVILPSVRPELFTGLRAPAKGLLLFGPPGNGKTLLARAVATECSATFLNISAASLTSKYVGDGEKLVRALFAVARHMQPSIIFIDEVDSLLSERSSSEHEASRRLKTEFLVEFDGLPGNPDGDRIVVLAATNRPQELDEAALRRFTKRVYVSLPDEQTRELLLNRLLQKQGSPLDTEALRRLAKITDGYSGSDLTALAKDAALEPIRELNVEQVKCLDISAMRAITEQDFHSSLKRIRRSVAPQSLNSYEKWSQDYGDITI
# katanin (Xl-katanin) [2] = target: T2, katanin (Xl-katanin) (Xenopus laevis, UniProt Q9PUL2); conditions: ref Cupido et al., 2019; cited from earlier work
# T2 sequence (Q9PUL2 whole entry, the tested form may be a part): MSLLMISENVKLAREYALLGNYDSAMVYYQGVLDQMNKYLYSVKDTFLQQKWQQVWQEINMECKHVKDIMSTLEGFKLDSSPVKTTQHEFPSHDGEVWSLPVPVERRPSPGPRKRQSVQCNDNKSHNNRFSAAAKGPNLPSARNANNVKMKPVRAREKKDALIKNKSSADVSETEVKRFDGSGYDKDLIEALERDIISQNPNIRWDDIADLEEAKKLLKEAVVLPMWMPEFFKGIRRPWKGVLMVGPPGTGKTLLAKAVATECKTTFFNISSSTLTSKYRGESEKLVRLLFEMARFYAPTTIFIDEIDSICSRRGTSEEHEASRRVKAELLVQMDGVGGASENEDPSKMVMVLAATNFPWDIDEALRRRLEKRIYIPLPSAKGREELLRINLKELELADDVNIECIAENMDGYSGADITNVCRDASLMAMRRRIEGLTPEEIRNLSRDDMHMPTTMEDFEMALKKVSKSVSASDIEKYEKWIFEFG
# [3] = target: spastin-Q488V (aa 209–758) (Drosophila melanogaster, UniProt Q8I0P1, Q488V); assay: Steady-state ATPase activity, NADH-coupled assay, spastin-Q488V; type: biochemical; conditions: for Change in inhibitor potency, Q488V (N-loop) vs wild-type: ATPase assay, compound 4: reduction in potency
# Sequence of spastin-Q488V (aa 209–758) (Q8I0P1 209-758 Q488V): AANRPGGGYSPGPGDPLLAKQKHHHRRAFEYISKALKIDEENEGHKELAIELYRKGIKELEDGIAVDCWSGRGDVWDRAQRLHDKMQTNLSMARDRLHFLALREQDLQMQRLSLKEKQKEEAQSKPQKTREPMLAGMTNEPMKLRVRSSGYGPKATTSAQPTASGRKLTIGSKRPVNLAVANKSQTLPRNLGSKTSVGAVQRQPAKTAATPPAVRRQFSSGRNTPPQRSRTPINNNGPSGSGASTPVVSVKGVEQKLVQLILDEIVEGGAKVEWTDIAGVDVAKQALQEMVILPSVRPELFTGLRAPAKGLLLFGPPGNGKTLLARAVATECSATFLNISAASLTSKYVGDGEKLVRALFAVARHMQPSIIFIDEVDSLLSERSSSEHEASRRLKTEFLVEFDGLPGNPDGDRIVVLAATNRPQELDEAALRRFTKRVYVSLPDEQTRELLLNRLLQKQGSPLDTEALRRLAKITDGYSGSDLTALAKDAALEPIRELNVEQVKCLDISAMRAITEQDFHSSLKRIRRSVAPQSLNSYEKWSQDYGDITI
# [4] = target: T3, spastin-AAA-WT (aa 445–758) (Drosophila melanogaster, UniProt Q8I0P1); assay: Differential scanning fluorimetry, spastin-AAA-WT; type: binding; conditions: 100 µM compound, vs DMSO, n=2
# T3 sequence (Q8I0P1 445-758): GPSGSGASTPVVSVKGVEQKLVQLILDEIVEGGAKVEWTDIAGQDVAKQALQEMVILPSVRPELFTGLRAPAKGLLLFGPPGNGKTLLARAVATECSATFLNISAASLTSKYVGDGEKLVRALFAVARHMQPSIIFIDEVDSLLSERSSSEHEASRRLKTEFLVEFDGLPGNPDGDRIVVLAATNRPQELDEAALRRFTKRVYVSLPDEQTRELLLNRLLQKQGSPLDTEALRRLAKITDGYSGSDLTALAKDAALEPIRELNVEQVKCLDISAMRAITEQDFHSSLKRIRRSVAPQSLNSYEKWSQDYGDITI
# In short: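 Drosophila spastin AAA domain (aa 445–758), expressed as a GST fusion in E. coli Rosetta, protease-cleaved and purified by anion exchange and gel filtration. Tm taken as minimum of first-derivative melt curve; n=2, range shown.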
# [5] = target: T4, fidgetin-like 1 (Hs-FIGL1) (Homo sapiens, UniProt Q6PIW4); conditions: ref Cupido et al., 2019; cited from earlier work
# T4 sequence (Q6PIW4 1-674): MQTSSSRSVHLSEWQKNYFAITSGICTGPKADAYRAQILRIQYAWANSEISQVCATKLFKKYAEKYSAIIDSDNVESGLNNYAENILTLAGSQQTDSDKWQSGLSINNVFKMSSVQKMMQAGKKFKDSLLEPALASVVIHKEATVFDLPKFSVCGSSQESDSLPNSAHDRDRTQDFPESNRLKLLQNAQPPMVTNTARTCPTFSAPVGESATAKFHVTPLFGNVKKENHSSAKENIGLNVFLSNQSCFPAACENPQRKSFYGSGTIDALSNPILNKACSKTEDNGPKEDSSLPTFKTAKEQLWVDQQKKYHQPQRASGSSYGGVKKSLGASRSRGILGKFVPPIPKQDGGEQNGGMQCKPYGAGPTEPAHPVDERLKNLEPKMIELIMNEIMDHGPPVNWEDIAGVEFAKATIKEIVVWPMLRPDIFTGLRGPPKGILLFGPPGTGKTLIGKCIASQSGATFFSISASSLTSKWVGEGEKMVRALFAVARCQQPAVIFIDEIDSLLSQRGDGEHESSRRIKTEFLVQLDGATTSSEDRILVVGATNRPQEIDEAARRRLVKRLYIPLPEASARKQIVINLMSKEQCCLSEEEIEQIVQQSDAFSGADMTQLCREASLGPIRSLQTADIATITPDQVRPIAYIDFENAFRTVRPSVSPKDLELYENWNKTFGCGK
# [6] = target: spastin-AAA-N527C (aa 445–758) (Drosophila melanogaster, UniProt Q8I0P1, N527C); assay: Differential scanning fluorimetry, spastin-AAA-N527C; type: binding; conditions: 100 µM compound, vs DMSO, n=2
# Sequence of spastin-AAA-N527C (aa 445–758) (Q8I0P1 445-758 N527C): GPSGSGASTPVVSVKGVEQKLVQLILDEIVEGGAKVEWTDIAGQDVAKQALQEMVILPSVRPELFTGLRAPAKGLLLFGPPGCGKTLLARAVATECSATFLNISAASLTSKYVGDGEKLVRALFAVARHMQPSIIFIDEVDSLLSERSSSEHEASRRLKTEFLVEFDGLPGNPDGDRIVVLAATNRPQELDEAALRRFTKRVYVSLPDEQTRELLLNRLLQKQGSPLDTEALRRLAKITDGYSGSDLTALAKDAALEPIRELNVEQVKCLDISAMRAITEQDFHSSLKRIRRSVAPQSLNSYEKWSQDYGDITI
# [7] = target: spastin-N527C (aa 209–758) (Drosophila melanogaster, UniProt Q8I0P1, N527C); assay: Steady-state ATPase activity, NADH-coupled assay, spastin-N527C; type: biochemical; conditions: for Change in inhibitor potency, N527C (P-loop) vs wild-type: ATPase assay, compound 4: reduction in potency
# Sequence of spastin-N527C (aa 209–758) (Q8I0P1 209-758 N527C): as the sequence (Q8I0P1 209-758 Q488V) above, with V280Q, N319C counted along it
# [8] = target: T1, spastin-WT (Drosophila melanogaster spastin, aa 209–758); conditions: ref Cupido et al., 2019; cited from earlier work
# [9] = target: spastin-AAA-T692A (aa 445–758) (Drosophila melanogaster, UniProt Q8I0P1, T692A); assay: Differential scanning fluorimetry, spastin-AAA-T692A; type: binding; conditions: 100 µM compound, vs DMSO, n=2
# Sequence of spastin-AAA-T692A (aa 445–758) (Q8I0P1 445-758 T692A): as the sequence (Q8I0P1 445-758 N527C) above, with C83N, T248A counted along it
# [10] = target: spastin-AAA-Q488V (aa 445–758) (Drosophila melanogaster, UniProt Q8I0P1, Q488V); assay: Differential scanning fluorimetry, spastin-AAA-Q488V; type: binding; conditions: 100 µM compound, vs DMSO, n=2
# Sequence of spastin-AAA-Q488V (aa 445–758) (Q8I0P1 445-758 Q488V): as the sequence (Q8I0P1 445-758 N527C) above, with Q44V, C83N counted along it
# [11] = target: spastin-T692A (aa 209–758) (Drosophila melanogaster, UniProt Q8I0P1, T692A); assay: Steady-state ATPase activity, NADH-coupled assay, spastin-T692A; type: biochemical; conditions: for Change in inhibitor potency, T692A (sensor-II) vs wild-type: ATPase assay, compound 1: increase in potency
# Sequence of spastin-T692A (aa 209–758) (Q8I0P1 209-758 T692A): as the sequence (Q8I0P1 209-758 Q488V) above, with V280Q, T484A counted along it
# [12] = target: T4, fidgetin-like 1 (Hs-FIGL1); assay: Steady-state ATPase activity of fidgetin-like 1; type: biochemical, H. sapiens; conditions: 2 µM compound, 0.5 mM MgATP, n=2
# katanin (Xl-katanin) [13] = target: T2, katanin (Xl-katanin); assay: Steady-state ATPase activity of katanin; type: biochemical, X. laevis; conditions: 2 µM compound, 0.5 mM MgATP, n=2
# VPS4B (Hs-VPS4B) = target: T5, VPS4B (Hs-VPS4B) (Homo sapiens, UniProt O75351); assay: Steady-state ATPase activity of VPS4B; type: biochemical, H. sapiens; conditions: 2 µM compound, 0.5 mM MgATP, n=2
# T5 sequence (O75351 1-444): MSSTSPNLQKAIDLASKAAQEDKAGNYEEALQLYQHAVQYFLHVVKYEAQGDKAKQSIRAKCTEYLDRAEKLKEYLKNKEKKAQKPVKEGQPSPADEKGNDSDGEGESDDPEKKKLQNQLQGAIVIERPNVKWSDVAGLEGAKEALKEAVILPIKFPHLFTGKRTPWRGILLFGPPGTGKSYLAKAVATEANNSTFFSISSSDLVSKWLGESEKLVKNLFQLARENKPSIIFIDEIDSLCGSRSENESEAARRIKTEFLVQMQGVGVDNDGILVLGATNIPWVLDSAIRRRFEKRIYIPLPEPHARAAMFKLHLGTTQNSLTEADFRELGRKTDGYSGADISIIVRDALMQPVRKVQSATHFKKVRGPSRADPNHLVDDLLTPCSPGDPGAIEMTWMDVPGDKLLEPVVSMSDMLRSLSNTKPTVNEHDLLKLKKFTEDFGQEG
# human VCP/p97 T688A = conditions: sensor-II variability hot-spot mutation; ref Anderson et al., 2015; cited from earlier work
Structure (SMILES),IC50 [3] [nM],"Change in inhibitor potency, Q488V (N-loop) vs wild-type [3]","Observed ∆Tm, spastin-AAA-WT [4]","Observed ∆Tm, spastin-AAA-N527C [6]",IC50 [7] [nM],"Change in inhibitor potency, N527C (P-loop) vs wild-type [7]","Observed ∆Tm, spastin-AAA-T692A [9]","Observed ∆Tm, spastin-AAA-Q488V [10]",IC50 [11] [nM],"Change in inhibitor potency, T692A (sensor-II) vs wild-type [11]",other results
"Nc1nc(Nc2ccc(S(N)(=O)=O)cc2)nn1C(=O)c1c(F)cccc1F [compound 1, 4-((5-amino-1-(2,6-difluorobenzoyl)-1H-1,2,4-triazol-3-yl)amino)benzenesulfonamide]",8900 ± 500,less than 2 fold,~ 4.5 °C,~ 4.3 °C,6000 ± 1000,less than 2 fold,~ 6.2 °C,~ 4.5 °C,900 ± 100,~ 7 fold,"IC50 ([1]; IC50, inhibition of steady-state ATPase activity of spastin-WT, 0.5 mM MgATP, average ± s.d., n=3): 5700 nM and 5800 nM; Mechanism of inhibition ([1]; range of ATP concentrations, apparent K1/2 for ATP increased, kcat not altered): ATP competitive mechanism of inhibition; Effect on ATPase activity of katanin (katanin (Xl-katanin) [2]): blocks the ATPase activity; Effect on ATPase activity of fidgetin-like 1 [5]: blocks the ATPase activity; Effect on ATPase activity of spastin [8]: blocks the ATPase activity"
"CNC(=O)c1cccc(Nc2nc(N)n(C(=O)c3c(F)cccc3OC)n2)c1 [compound 4, 3-((5-amino-1-(2-fluoro-6-methoxybenzoyl)-1H-1,2,4-triazol-3-yl)amino)-N-methylbenzamide]",2600 ± 150,~ 11 fold,~ 6.7 °C,~ 4.5 °C,1110 ± 210,~ 4 fold,~ 7.2 °C,~ 5.0 °C,220 ± 40,did not change the potency,"IC50 [1]: 230 ± 20 nM; Inhibition of steady-state ATPase activity of spastin ([1]; 2 µM compound, 0.5 mM MgATP, n=2): potently inhibits; Inhibition of steady-state ATPase activity of fidgetin-like 1 [12]: does not substantially inhibit; Inhibition of steady-state ATPase activity of katanin (katanin (Xl-katanin) [13]): does not substantially inhibit; Inhibition of steady-state ATPase activity of VPS4B (VPS4B (Hs-VPS4B)): does not substantially inhibit"
Cc1cc2c(C(N)=O)cccc2n1-c1nc2c(c(NCc3ccccc3)n1)COCC2 [CB-5083],–,–,–,–,–,–,–,–,–,–,"Change in compound potency, T688A vs wild-type VCP/p97 (human VCP/p97 T688A): > 60 fold"
